Results as given in ChEMBL document CHEMBL3351726 (J Med Chem, 2014).
Residues, ends and D or L forms follow the SMILES beside them.

Assays:
[1] = Retention time of the compound measured over 15 mins at flow rate of 1 mL/min by HPLC
[2] = Retention time of the compound measured over 30 mins at flow rate of 1 mL/min by HPLC; format: physicochemical; details: 0.5 h
In short: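 Reversed-phase analytical HPLC or LC−MS on a SymmetryShield RP18 column (5 μm, 4.6 × 150 mm). Gradient 10−60% B over 30 min at 1 mL/min; A = 0.1% TFA in water, B = 0.1% TFA in acetonitrile.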

HEK293 = assay: Selectivity ratio of IC50 for rat Nav1.2 expressed in HEK-293 cells to IC50 for human Nav1.7 expressed in HEK-293 cells; format: cell-based

SMILES	Retention_time [1]	Retention_time [2]	Ratio IC50 (HEK293)
CSCC[C@@H]1NC(=O)CNC(=O)[C@H](CCC(=O)O)NC(=O)[C@@H]2CSSC[C@H](NC(=O)[C@@H](N)Cc3ccc(O)cc3)C(=O)N[C@@H](CCC(N)=O)C(=O)N[C@@H](CCCCN)C(=O)N[C@@H](Cc3c[nH]c4ccccc34)C(=O)N[C@@H](CCSC)C(=O)N[C@@H](Cc3c[nH]c4ccccc34)C(=O)N[C@@H]([C@@H](C)O)C(=O)N[C@H]3CSSC[C@H](NC(=O)[C@H](C(C)C)NC1=O)C(=O)N[C@@H](CCCNC(=N)N)C(=O)N[C@@H](CC(C)C)C(=O)N[C@@H](Cc1c[nH]c4ccccc14)C(=O)N[C@H](C(=O)N[C@@H](CCCCN)C(=O)N[C@@H](CCCCN)C(=O)N[C@@H](CCCCN)C(=O)N[C@@H](CC(C)C)C(=O)N[C@@H](Cc1c[nH]c4ccccc14)C(=O)O)CSSC[C@H](NC(=O)[C@H](CCCCN)NC(=O)[C@H](CCCNC(=N)N)NC(=O)[C@H](CCC(=O)O)NC(=O)[C@H](CO)NC(=O)[C@H](CC(=O)O)NC3=O)C(=O)N2	9.35 min	14.54 min	–
CSCC[C@@H]1NC(=O)[C@H](Cc2c[nH]c3ccccc23)NC(=O)[C@H](CCCCN)NC(=O)[C@H](CCC(N)=O)NC(=O)[C@@H](NC(=O)[C@@H](N)Cc2ccc(O)cc2)CSSC[C@@H]2NC(=O)[C@@H]3CSSC[C@@H](C(=O)N[C@@H](CCCCN)C(=O)N[C@@H](CCCCN)C(=O)N[C@@H](CCCCN)C(=O)N[C@@H](CC(C)C)C(=O)N[C@@H](Cc4c[nH]c5ccccc45)C(=O)O)NC(=O)[C@H](Cc4c[nH]c5ccccc45)NC(=O)[C@H](CC(C)C)NC(=O)[C@H](CCCNC(=N)N)NC(=O)[C@H](CSSC[C@H](NC(=O)[C@H]([C@@H](C)O)NC(=O)[C@H](Cc4c[nH]c5ccccc45)NC1=O)C(=O)N[C@@H](CC(=O)O)C(=O)N[C@@H](CO)C(=O)N[C@@H](CCC(=O)O)C(=O)N[C@@H](CCCNC(=N)N)C(=O)N[C@@H](CCCCN)C(=O)N3)NC(=O)[C@H](C(C)C)NC(=O)[C@H](CC(C)C)NC(=O)CNC(=O)[C@H](CCC(=O)O)NC2=O	9.87 min	15.44 min	26
CC[C@H](C)[C@H](NC(=O)[C@@H](NC(=O)[C@H](CCCCN)NC(=O)[C@H](CCCCN)NC(=O)[C@@H]1CSSC[C@@H]2NC(=O)[C@H](CCCCN)NC(=O)[C@H](CCCNC(=N)N)NC(=O)[C@H](CCC(=O)O)NC(=O)[C@H](CO)NC(=O)[C@H](CC(=O)O)NC(=O)[C@@H]3CSSC[C@H](NC(=O)[C@H](C(C)C)NC(=O)[C@H](CCSC)NC(=O)CNC(=O)[C@H](CCC(=O)O)NC(=O)[C@H](CSSC[C@H](NC(=O)[C@@H](N)Cc4ccc(O)cc4)C(=O)N[C@@H](CCC(N)=O)C(=O)N[C@@H](CCCCN)C(=O)N[C@@H](Cc4c[nH]c5ccccc45)C(=O)N[C@@H](CCSC)C(=O)N[C@@H](Cc4c[nH]c5ccccc45)C(=O)N[C@@H]([C@@H](C)O)C(=O)N3)NC2=O)C(=O)N[C@@H](CCCNC(=N)N)C(=O)N[C@@H](CC(C)C)C(=O)N[C@@H](Cc2c[nH]c3ccccc23)C(=O)N1)[C@@H](C)CC)C(=O)O	9.44 min	18.47 min	2
CSCC[C@@H]1NC(=O)CNC(=O)[C@H](CCC(=O)O)NC(=O)[C@@H]2CSSC[C@H](NC(=O)[C@@H](N)Cc3ccc(O)cc3)C(=O)N[C@@H](CCC(N)=O)C(=O)N[C@@H](CCCCN)C(=O)N[C@@H](Cc3c[nH]c4ccccc34)C(=O)N[C@@H](CCSC)C(=O)N[C@@H](Cc3c[nH]c4ccccc34)C(=O)N[C@@H]([C@@H](C)O)C(=O)N[C@H]3CSSC[C@H](NC(=O)[C@H](C(C)C)NC1=O)C(=O)N[C@@H](CCCNC(=N)N)C(=O)N[C@@H](CC(C)C)C(=O)N[C@@H](Cc1c[nH]c4ccccc14)C(=O)N[C@H](C(=O)N[C@@H](CCCCN)C(=O)N[C@@H](CCCCN)C(=O)N[C@@H](CCCCN)C(=O)N[C@@H](CC(C)C)C(=O)N[C@@H](Cc1c[nH]c4ccccc14)C(N)=O)CSSC[C@H](NC(=O)[C@H](CCCCN)NC(=O)[C@H](CCCNC(=N)N)NC(=O)[C@H](CCC(=O)O)NC(=O)[C@H](CO)NC(=O)[C@H](CC(=O)O)NC3=O)C(=O)N2	9 min	14.78 min	–
CC[C@H](C)[C@H](NC(=O)[C@H](CCCCN)NC(=O)[C@H](CCCCN)NC(=O)[C@@H]1CSSC[C@@H]2NC(=O)[C@H](CCCCN)NC(=O)[C@H](CCCNC(=N)N)NC(=O)[C@H](C)NC(=O)[C@H](CO)NC(=O)[C@H](CC(=O)O)NC(=O)[C@@H]3CSSC[C@H](NC(=O)[C@H](C(C)C)NC(=O)[C@H](CC(C)C)NC(=O)CNC(=O)[C@H](CCC(=O)O)NC(=O)[C@H](CSSC[C@H](NC(=O)[C@@H](N)Cc4ccc(O)cc4)C(=O)N[C@@H](CCC(N)=O)C(=O)N[C@@H](CCCCN)C(=O)N[C@@H](Cc4c[nH]c5ccccc45)C(=O)N[C@@H](CCSC)C(=O)N[C@@H](Cc4c[nH]c5ccccc45)C(=O)N[C@@H]([C@@H](C)O)C(=O)N3)NC2=O)C(=O)N[C@@H](CCCNC(=N)N)C(=O)N[C@@H](CC(C)C)C(=O)N[C@@H](Cc2c[nH]c3ccccc23)C(=O)N1)C(=O)N[C@H](C(=O)N[C@@H](Cc1c[nH]c2ccccc12)C(=O)O)[C@@H](C)CC (HELM PEPTIDE1{Y.C.Q.K.W.M.W.T.C.D.S.A.R.K.C.C.E.G.L.V.C.R.L.W.C.K.K.I.I.W}$PEPTIDE1,PEPTIDE1,2:R3-16:R3|PEPTIDE1,PEPTIDE1,9:R3-21:R3|PEPTIDE1,PEPTIDE1,15:R3-25:R3$$$V2.0)	9.29 min	15.83 min	9
[H][C@]12CSSC[C@@H](C(=O)N[C@@H](CCCCN)C(=O)N[C@@H](CCCCN)C(=O)N[C@H](C(=O)N[C@H](C(=O)O)[C@@H](C)CC)[C@@H](C)CC)NC(=O)[C@H](Cc3c[nH]c4ccccc34)NC(=O)[C@H](CC(C)C)NC(=O)[C@H](CCCNC(=N)N)NC(=O)[C@]3([H])CSSC[C@]([H])(NC(=O)[C@]([H])([C@@H](C)O)NC(=O)[C@H](Cc4c[nH]c5ccccc45)NC(=O)[C@H](CCSC)NC(=O)[C@H](Cc4c[nH]c5ccccc45)NC(=O)[C@H](CCCCN)NC(=O)[C@H](CCC(N)=O)NC(=O)[C@@H](NC(=O)[C@@H](N)Cc4ccc(O)cc4)CSSC[C@]([H])(NC1=O)C(=O)N[C@@H](CCC(=O)O)C(=O)NCC(=O)N[C@@H](CC(C)C)C(=O)N[C@@H](C(C)C)C(=O)N3)C(=O)N[C@@H](CC(=O)O)C(=O)N[C@@H](CO)C(=O)N[C@@H](C)C(=O)N[C@@H](CCCNC(=N)N)C(=O)N[C@@H](CCCCN)C(=O)N2 (HELM PEPTIDE1{Y.C.Q.K.W.M.W.T.C.D.S.A.R.K.C.C.E.G.L.V.C.R.L.W.C.K.K.I.I}$PEPTIDE1,PEPTIDE1,2:R3-16:R3|PEPTIDE1,PEPTIDE1,9:R3-21:R3|PEPTIDE1,PEPTIDE1,15:R3-25:R3$$$V2.0)	7.9 min	12.58 min	–
[H][C@]12CSSC[C@@H](C(=O)N[C@@H](CCCCN)C(=O)N[C@@H](CCCCN)C(=O)N[C@H](C(=O)N[C@@H](CC(C)C)C(=O)N[C@@H](Cc3c[nH]c4ccccc34)C(=O)O)[C@@H](C)CC)NC(=O)[C@H](Cc3c[nH]c4ccccc34)NC(=O)[C@H](CC(C)C)NC(=O)[C@H](CCCNC(=N)N)NC(=O)[C@]3([H])CSSC[C@]([H])(NC(=O)[C@]([H])([C@@H](C)O)NC(=O)[C@H](Cc4c[nH]c5ccccc45)NC(=O)[C@H](CCSC)NC(=O)[C@H](Cc4c[nH]c5ccccc45)NC(=O)[C@H](CCCCN)NC(=O)[C@H](CCC(N)=O)NC(=O)[C@@H](NC(=O)[C@@H](N)Cc4ccc(O)cc4)CSSC[C@]([H])(NC1=O)C(=O)N[C@@H](CCC(=O)O)C(=O)NCC(=O)N[C@@H](CC(C)C)C(=O)N[C@@H](C(C)C)C(=O)N3)C(=O)N[C@@H](CC(=O)O)C(=O)N[C@@H](CO)C(=O)N[C@@H](C)C(=O)N[C@@H](CCCNC(=N)N)C(=O)N[C@@H](CCCCN)C(=O)N2 (HELM PEPTIDE1{Y.C.Q.K.W.M.W.T.C.D.S.A.R.K.C.C.E.G.L.V.C.R.L.W.C.K.K.I.L.W}$PEPTIDE1,PEPTIDE1,2:R3-16:R3|PEPTIDE1,PEPTIDE1,9:R3-21:R3|PEPTIDE1,PEPTIDE1,15:R3-25:R3$$$V2.0)	9.54 min	15.95 min	20
[H][C@]12CSSC[C@@H](C(=O)N[C@@H](CCCCN)C(=O)N[C@@H](CCCCN)C(=O)N[C@@H](CCCCN)C(=O)N[C@H](C(=O)N[C@@H](CC(C)C)C(=O)N[C@@H](Cc3c[nH]c4ccccc34)C(=O)O)[C@@H](C)CC)NC(=O)[C@H](Cc3c[nH]c4ccccc34)NC(=O)[C@H](CC(C)C)NC(=O)[C@H](CCCNC(=N)N)NC(=O)[C@]3([H])CSSC[C@]([H])(NC(=O)[C@]([H])([C@@H](C)O)NC(=O)[C@H](Cc4c[nH]c5ccccc45)NC(=O)[C@H](CCSC)NC(=O)[C@H](Cc4c[nH]c5ccccc45)NC(=O)[C@H](CCCCN)NC(=O)[C@H](CCC(N)=O)NC(=O)[C@@H](NC(=O)[C@@H](N)Cc4ccc(O)cc4)CSSC[C@]([H])(NC1=O)C(=O)N[C@@H](CCC(=O)O)C(=O)NCC(=O)N[C@@H](CC(C)C)C(=O)N[C@@H](C(C)C)C(=O)N3)C(=O)N[C@@H](CC(=O)O)C(=O)N[C@@H](CO)C(=O)N[C@@H](C)C(=O)N[C@@H](CCCNC(=N)N)C(=O)N[C@@H](CCCCN)C(=O)N2 (HELM PEPTIDE1{Y.C.Q.K.W.M.W.T.C.D.S.A.R.K.C.C.E.G.L.V.C.R.L.W.C.K.K.K.I.L.W}$PEPTIDE1,PEPTIDE1,2:R3-16:R3|PEPTIDE1,PEPTIDE1,9:R3-21:R3|PEPTIDE1,PEPTIDE1,15:R3-25:R3$$$V2.0)	9.05 min	15.88 min	33
